PMC6977399 (Clinical Pharmacology and Therapeutics, 2019)
pIC50: −log10 of the molar value.

Key:
CYP2C9 = CYP2C9 (Homo sapiens, UniProt P11712); assay: CYP inhibition in human liver microsomes; format: in vitro ADME; conditions: up to 50 μM
Outline: (§1)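 Reversible inhibition: test compound pre-incubated 10 min at 37°C with pooled human liver microsomes plus an isoform-selective probe substrate. Reaction started with NADPH (1.3 mM), then quenched with 3% formic acid in acetonitrile containing internal standard. CYP-specific metabolite formation measured by LC-MS/MS. Activity expressed as % control = (peak area ratio with compound / without compound) × 100.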

[1] = phase I single-ascending and multiple-ascending dose studies; cited from earlier work
CYP2D6 = CYP2D6 (Homo sapiens, UniProt P10635); assay: CYP inhibition in human liver microsomes; format: in vitro ADME; conditions: up to 15 μM
CYP2D6, sequence (P10635 whole entry): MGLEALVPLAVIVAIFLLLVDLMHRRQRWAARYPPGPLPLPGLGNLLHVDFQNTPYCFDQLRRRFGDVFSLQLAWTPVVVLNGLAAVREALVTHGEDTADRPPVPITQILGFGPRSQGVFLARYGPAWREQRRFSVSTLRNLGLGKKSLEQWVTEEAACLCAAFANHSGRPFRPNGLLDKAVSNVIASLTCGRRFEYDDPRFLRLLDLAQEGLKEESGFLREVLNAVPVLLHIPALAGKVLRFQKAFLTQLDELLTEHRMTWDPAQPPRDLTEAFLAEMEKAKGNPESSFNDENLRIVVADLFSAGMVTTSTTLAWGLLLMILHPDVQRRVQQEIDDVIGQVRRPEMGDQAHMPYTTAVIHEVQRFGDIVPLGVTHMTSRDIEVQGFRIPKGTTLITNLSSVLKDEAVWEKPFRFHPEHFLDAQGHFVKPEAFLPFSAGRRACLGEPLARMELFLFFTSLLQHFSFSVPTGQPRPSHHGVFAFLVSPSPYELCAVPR

CYP2C19 = CYP2C19 (Homo sapiens, UniProt P33261); assay: CYP inhibition in human liver microsomes; format: in vitro ADME; conditions: up to 15 μM
CYP2C19, sequence (P33261 whole entry): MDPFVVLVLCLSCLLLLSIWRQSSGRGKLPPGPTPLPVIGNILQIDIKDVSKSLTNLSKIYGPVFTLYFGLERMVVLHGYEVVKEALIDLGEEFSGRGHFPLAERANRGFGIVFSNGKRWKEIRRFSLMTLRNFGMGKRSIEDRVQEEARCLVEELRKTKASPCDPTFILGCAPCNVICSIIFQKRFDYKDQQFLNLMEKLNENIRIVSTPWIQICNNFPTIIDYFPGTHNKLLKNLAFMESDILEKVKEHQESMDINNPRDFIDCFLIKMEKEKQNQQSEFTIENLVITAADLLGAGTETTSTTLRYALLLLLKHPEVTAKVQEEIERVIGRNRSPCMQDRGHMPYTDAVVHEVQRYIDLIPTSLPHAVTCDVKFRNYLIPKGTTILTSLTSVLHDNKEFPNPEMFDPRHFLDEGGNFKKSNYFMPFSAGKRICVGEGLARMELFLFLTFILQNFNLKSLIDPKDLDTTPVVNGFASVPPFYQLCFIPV
Outline: as §1

CYP3A [2] = assay: Reversible CYP3A inhibition in human liver microsomes; format: in vitro ADME; conditions: MDZ and testosterone as probe substrates
Outline: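 Test compound was pre-incubated for 10 min at 37°C with pooled human liver microsomes containing an isoform-selective substrate. Metabolite formation was expressed as % control activity, calculated as the peak area ratio with compound divided by the peak area ratio without compound, ×100.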

CYP3A [3] = assay: Time-dependent inhibition of CYP3A in human liver microsomes; format: in vitro ADME; conditions: for kinact: human
[4] = Fenebrutinib plasma exposure at 200 mg b.i.d. in the clinical DDI study; format: in vivo; conditions: human, oral, observed Cmax at steady-state, data not shown
OATP1B1 = biological target: T1, OATP1B1 (Homo sapiens, UniProt Q9Y6L6); assay: Inhibition of OATP1B1-mediated E217ßG uptake in HEK293 cells; format: in vitro ADME
T1 sequence (Q9Y6L6 1-691): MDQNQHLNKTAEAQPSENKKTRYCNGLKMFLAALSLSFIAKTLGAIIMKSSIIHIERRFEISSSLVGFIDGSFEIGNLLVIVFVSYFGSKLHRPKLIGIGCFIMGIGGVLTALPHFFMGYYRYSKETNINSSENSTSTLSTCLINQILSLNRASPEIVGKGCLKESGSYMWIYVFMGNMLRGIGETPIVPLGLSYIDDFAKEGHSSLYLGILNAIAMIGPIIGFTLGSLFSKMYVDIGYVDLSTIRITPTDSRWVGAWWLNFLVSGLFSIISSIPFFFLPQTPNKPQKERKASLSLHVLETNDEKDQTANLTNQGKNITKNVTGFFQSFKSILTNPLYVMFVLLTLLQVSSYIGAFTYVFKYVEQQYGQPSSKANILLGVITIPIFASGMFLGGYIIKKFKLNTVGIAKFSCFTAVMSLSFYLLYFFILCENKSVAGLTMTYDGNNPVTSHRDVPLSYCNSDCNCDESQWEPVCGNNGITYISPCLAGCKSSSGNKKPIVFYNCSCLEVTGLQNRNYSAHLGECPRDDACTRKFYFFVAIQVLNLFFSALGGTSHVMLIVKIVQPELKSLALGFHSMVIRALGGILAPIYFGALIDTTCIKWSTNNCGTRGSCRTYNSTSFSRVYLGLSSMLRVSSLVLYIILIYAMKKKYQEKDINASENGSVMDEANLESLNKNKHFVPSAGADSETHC

CYP2C8 = biological target: T2, CYP2C8 (Homo sapiens, UniProt P10632); assay: CYP inhibition in human liver microsomes; format: in vitro ADME; conditions: up to 50 μM
T2 sequence (P10632 1-490): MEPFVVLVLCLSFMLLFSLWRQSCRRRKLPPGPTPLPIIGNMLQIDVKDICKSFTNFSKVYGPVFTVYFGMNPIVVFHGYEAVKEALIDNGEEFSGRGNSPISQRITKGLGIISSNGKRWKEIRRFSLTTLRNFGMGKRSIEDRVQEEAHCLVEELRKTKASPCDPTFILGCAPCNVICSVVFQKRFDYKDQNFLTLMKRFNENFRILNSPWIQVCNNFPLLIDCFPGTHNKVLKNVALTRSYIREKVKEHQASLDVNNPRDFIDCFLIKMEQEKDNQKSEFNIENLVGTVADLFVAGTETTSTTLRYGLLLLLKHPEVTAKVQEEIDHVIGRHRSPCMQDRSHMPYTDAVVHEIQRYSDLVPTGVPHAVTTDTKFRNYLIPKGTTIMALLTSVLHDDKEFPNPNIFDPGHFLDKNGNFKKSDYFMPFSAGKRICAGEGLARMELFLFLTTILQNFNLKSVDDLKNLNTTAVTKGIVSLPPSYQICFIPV
Outline: as §1

CYP1A2 = biological target: T3, CYP1A2 (Homo sapiens, UniProt P05177); assay: CYP inhibition in human liver microsomes; format: in vitro ADME; conditions: up to 50 μM
T3 sequence (P05177 1-516): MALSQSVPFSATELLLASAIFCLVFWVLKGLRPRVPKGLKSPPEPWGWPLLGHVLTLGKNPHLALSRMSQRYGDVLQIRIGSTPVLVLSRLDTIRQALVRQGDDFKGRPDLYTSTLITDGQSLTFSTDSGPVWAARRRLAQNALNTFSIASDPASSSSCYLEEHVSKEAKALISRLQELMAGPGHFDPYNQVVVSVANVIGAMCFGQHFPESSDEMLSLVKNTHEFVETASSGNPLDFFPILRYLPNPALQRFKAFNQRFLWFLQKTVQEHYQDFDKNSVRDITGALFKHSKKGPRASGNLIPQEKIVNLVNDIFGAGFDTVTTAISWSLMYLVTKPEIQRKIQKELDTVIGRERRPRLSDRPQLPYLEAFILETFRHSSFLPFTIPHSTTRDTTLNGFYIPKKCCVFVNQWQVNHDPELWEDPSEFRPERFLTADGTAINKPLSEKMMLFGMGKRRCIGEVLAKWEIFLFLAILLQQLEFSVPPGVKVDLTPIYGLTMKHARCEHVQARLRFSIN
Outline: as §1

Bruton's tyrosine kinase = conditions: phase I studies; cited from earlier work
CYP3A [5] = conditions: 200 mg b.i.d.; based on MDZ AUC increase, weak > 1.25 to < 2-fold

CYP2C9, sequence (P11712 whole entry, canonical isoform): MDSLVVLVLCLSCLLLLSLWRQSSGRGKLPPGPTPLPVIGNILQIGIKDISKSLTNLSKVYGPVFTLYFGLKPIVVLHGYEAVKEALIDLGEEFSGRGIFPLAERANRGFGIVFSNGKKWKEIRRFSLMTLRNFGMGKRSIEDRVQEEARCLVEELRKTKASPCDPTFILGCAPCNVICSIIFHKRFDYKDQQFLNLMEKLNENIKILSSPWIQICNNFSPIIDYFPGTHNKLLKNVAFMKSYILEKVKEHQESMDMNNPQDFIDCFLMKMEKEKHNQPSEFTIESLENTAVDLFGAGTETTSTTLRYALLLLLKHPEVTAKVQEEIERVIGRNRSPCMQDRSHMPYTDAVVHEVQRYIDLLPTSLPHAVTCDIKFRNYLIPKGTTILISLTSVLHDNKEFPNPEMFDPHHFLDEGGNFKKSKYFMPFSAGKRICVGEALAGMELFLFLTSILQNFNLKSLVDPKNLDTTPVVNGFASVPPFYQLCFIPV

SMILES: C[C@H]1CN(C2COC2)CCN1c1ccc(Nc2cc(-c3ccnc(N4CCn5c(cc6c5CC(C)(C)C6)C4=O)c3CO)cn(C)c2=O)nc1 [fenebrutinib]
- reversible or time-dependent inhibition of CYP2C9 (CYP2C9): No reversible or time‐dependent inhibition
- terminal half-life (t1/2) [1]: 4−10 hours
- reversible or time-dependent inhibition of CYP2D6 (CYP2D6): No reversible or time‐dependent inhibition
- reversible or time-dependent inhibition of CYP2C19 (CYP2C19): No reversible or time‐dependent inhibition
- reversible CYP3A inhibition (CYP3A [2]): no reversible CYP3A inhibition
- kinact/Ki ratio, CYP3A (CYP3A [3]): 1.4 mL/min/µmol
- time-dependent inhibition (TDI) of CYP3A (CYP3A [3]; MDZ and testosterone as probe substrates): TDI was observed
- kinact (CYP3A [3]; probe midazolam (50 µM)): 0.00019 s⁻¹
- kinact (CYP3A [3]; probe testosterone (250 µM)): 0.00025 s⁻¹
- Cmax [4]: ~1000 nM
- pIC50 (OATP1B1): 4.71
- inhibition at 30 μM (OATP1B1; human, HEK293 cells stably expressing human OATP1B1, pH 7.4, probe E217ßG (1 μM)): 62.8%
- reversible or time-dependent inhibition of CYP2C8 (CYP2C8): No reversible or time‐dependent inhibition
- reversible or time-dependent inhibition of CYP1A2 (CYP1A2): No reversible or time‐dependent inhibition
- plasma concentration showing target engagement (Bruton's tyrosine kinase): 100 nM
- clinical classification as CYP3A inhibitor (CYP3A [5]): weak inhibitor
